# Assay outcomes (PubChem)
# This is a sample that favours compounds with a hit; in the whole collection about 3.5% have one here.
# Yeast life ext = extends the lifespan of yeast. actives 0.68% (n = 130,000). inhibition of the nicotinamide effect, % at 10 µM. S. cerevisiae growth with nicotinamide, OD615; deaD strain in restrictive glucose medium;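 active = inhibition above a set limit, placed 3 SD over the median of all compounds, cut at about 26% in these data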;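 note: 0% = nicotinamide-treated wells and 100% = cells grown without nicotinamide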
#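 System: DeaD-strain S. cerevisiae / Buffer or medium: CSMM-D, restrictive glucose (dextrose) synthetic minimal medium / Probe or stimulus: nicotinamide, 1.5 mM, co-present with compound / Compound: one concentration, 10 µM, DMSO 0.25% / Incubation: 48 h compound exposure at 30 °C, humidified / Technique: optical density (absorbance) at 615 nm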
# MT stabilize HCS = microtubule stabilization, imaging screen | actives 0.83% (n = 200,000) | % tubulin-high responders, % at 10 µM | HeLa tubulin immunostaining HCS, 24 h; share of cells brighter than vehicle mean+2SD;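 active = plate Z-score above 3 for both tubulin-high and condensed-nucleus cell shares, with cell loss under 80%, at 10 µM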;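 note: anti alpha tubulin signal scored within the nucleus-defined area of each cell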
# RAM inhibit = inhibitors of the yeast RAM network; S. cerevisiae dse1pr::URA3 reporter, 5-FOA growth OD615, 2 d; analog-sensitive cbk1-as2 kinase mutant strain; AID 868; inhibition, % at 50 µM; actives 1.8% (n = 190,000);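 active = inhibition above a set limit, 3 SD over mean compound inhibition, cut at about 8.4% in these data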;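 note: 0% = DMSO-only wells with no growth and 100% = 10 µM 1-NA-PP1 full growth; inhibition rescues growth on 5-FOA so higher OD means more RAM inhibition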
# b-catenin transl = beta-catenin nuclear translocation modulation; nuclear translocation activity, % at 5 µM; actives 0.3% (n = 190,000); HeLa beta-catenin nuclear translocation, immunofluorescence imaging; AID 1665;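 active = nuclear translocation activity above 50% at 5 µM, with a well cell count of 50 or more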;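 note: per-cell ratio of nuclear to cytoplasmic median beta-catenin stain intensity; plate controls were DMSO negative control for no effect and GSK-3 inhibitor IX positive control for full effect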
#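 Read-out: Nuclear/cytoplasmic beta-catenin signal ratio, % activation | Assay system: Human HeLa cell line | Times: 24 h compound exposure at 37°C, 5% CO2 | Signal: Fluorescence imaging of beta-catenin antibody stain plus DAPI | Dosing: 5 µM primary, 0.02–20 µM confirmation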
# Yeast growth inh = reduces growth of yeast BB579 in restrictive medium; S. cerevisiae BB579 growth, OD615, 48 h; inhibition, % at 10 µM; actives 0.51% (n = 140,000); AID 804;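 active = inhibition above a set limit, 3 SD over the mean compound inhibition, cut at about 44% in these data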
#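 controls = amphotericin B 10 µg/mL, positive | assay system = DeaD yeast strain BB579 | schedule = 48 h compound exposure at 30 °C after 4 h preincubation | detection = OD615 turbidity measurement | medium = restrictive CSMM-D medium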
# HMGR II inh = E. faecalis class II HMG-CoA reductase inhibition. purified E. faecalis HMGR, NADPH absorbance 340 nm kinetic. inhibition, % at 10 µM. actives 0.41% (n = 190,000). AID 1066;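 active = inhibition above a set limit, the median over all tested compounds plus 3 SD, cut at about 9.5% in these data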;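 note: enzyme runs in reverse so mevalonate oxidation gives rising NADPH absorbance; 0% = complete reaction with DMSO and 100% = background rate lacking mevalonate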
# Starred values were filed as active, the others as inactive; · = not tested or not shown.
SMILES,Yeast life ext,MT stabilize HCS,RAM inhibit,b-catenin transl,Yeast growth inh,HMGR II inh
CCc1ccccc1NC(=S)/N=C(\N)Nc1nc(C)c2cc(C)ccc2n1,-2.7,22.6*,0.1,10.5,-13.8,-7.4
CC1CN(C(=O)CSc2nnc(-c3ccc(Cl)cc3)n2C)CC(C)O1 (stereo not drawn),-3.3,3.8,-0.1,-0.4,-32.0,12.2*
CC(C)n1c(=O)c2c(O)cc(=O)oc2c2ccccc21,63.0*,2.7,2.2,·,-7.8,-1.8
O=C(Cc1ccc(Br)cc1)NC1CCSC1=O (stereo not drawn),·,4.2,-0.5,0.2,·,0.1
CCC1=Nc2cc(C(=O)NCCCOC)ccc2Sc2ccccc21,-4.8,25.0*,0.6,·,-33.8,0.7
Cc1ccc(Nc2nc(-c3sc(NC(=O)c4cccc(Cl)c4)nc3C)cs2)cc1,-3.5,3.0,5.3,·,-87.8,-4.5
COc1ccc(NS(=O)(=O)c2ccc(Cl)c(NC(=O)c3cccnc3Cl)c2)cc1,·,·,·,0.2,·,·
COCCCNC(=O)c1cccc(C(=O)NCCCOC)c1,-17.2,3.6,0.5,-3.1,-48.2,-2.9
O=C(Nc1cc(Cl)ccc1N1CCCCC1)c1cccs1,-9.8,0.9,4.0,-11.2,-48.4,0.7
CCOc1ccccc1OCCOc1ccccc1OC(C)C,-7.9,2.0,18.3*,·,12.1,-1.2
O=C(NCCNCCO)c1c(O)c2cccc3c2n(c1=O)CCC3,33.0*,0.2,-0.6,-1.3,-9.6,1.0
O=C(N/N=C/c1ccc(Cl)cc1)c1cc2c(s1)-c1ccccc1CC2,-12.1,34.6*,3.1,-2.6,-12.9,-0.3
Cc1cccc(-c2nnc3sc(-c4ccccc4)nn23)c1,-2.8,3.6,6.7,-4.8,-56.1,-2.0
Cc1ccc(NC(=O)C(OC(=O)c2ccc(O)cc2)c2ccccc2)cc1Cl (stereo not drawn),-2.1,2.5,8.5*,1.2,-39.7,-0.7
COc1ccc(/C=C/CN2CCCC(C(=O)c3ccc(OC)c(F)c3)C2)cc1 (stereo not drawn),·,2.5,2.2,0.1,·,1.7
O=C(N/N=C/c1ccccn1)NC12CC3CC(CC(C3)C1)C2,·,·,·,-1.7,·,·
O=C(N/C(=C/c1ccc(Cl)cc1)c1nc2ccccc2[nH]1)c1ccco1,-13.5,3.0,-0.3,0.8,-4.4,-4.4
COC(=O)C1=C(C)NC=C([N+](=O)[O-])C1c1ccc(OC)cc1 (stereo not drawn),-0.1,5.0,1.8,·,-29.5,4.8
COc1ccc(-n2nnnc2/C=C/Nc2cc(C(F)(F)F)ccc2OC)cc1,·,·,·,1.3,·,·
Cc1ccc(S(=O)(=O)N(CC(=O)Nc2cccc(N(C)S(C)(=O)=O)c2)c2ccc(Cl)c(Cl)c2)cc1,-0.1,4.6,5.9,-1.4,-35.8,-2.6
CC(=O)c1c(C)c(C)c2n1CCn1c(C)ccc1-2,·,·,·,0.8,·,·
O=C(CCC1CCCN(Cc2ccc3c(c2)CCO3)C1)NCc1ccc(F)c(F)c1 (stereo not drawn),·,2.6,1.3,-1.2,·,-6.3
COC(=O)N1CCCc2cc(C)ccc21,·,5.7,-0.5,-5.0,·,11.3*
O=C(CN1CC(=O)Nc2ccccc21)NCCc1ccc(Cl)cc1Cl,·,1.4,4.4,1.5,·,3.0
O=S(=O)(c1ccc(N2CCC(c3ccc(Cl)cc3)=N2)cc1)N(CCO)CCO,-1.1,1.8,7.3,-1.5,-18.3,-0.6
SMILES,Yeast life ext,MT stabilize HCS,RAM inhibit,b-catenin transl,Yeast growth inh,HMGR II inh
O=C(Nc1nc2ccc(C(=O)N3CCCCC3)cc2s1)C1CCCCC1,·,15.7*,2.4,0.6,·,2.8
COc1ccc(C(=O)CN2Cc3ccccc3C2=N)cc1,·,·,·,0.8,·,·
O=C(Nc1ccccc1N1CCCC1)c1cc2ccccc2o1,-19.8,1.5,1.5,·,-46.3,1.9
C=CCSc1nc2c(c(C3CC=CCC3)c1C#N)CCC2 (stereo not drawn),·,2.4,2.8,-0.4,-40.9,-1.4
O=[N+]([O-])c1cc(/C=N/O)ccc1Sc1ccccc1,-10.1,1.7,-0.7,1.3,78.6*,0.3
Cc1ccc2c(c1)Cc1nc3ccccc3nc1-2,·,2.2,0.7,-1.5,·,1.1
CCc1ccccc1NC(=S)N(Cc1ccco1)C(C)c1cccs1 (stereo not drawn),·,2.6,0.9,0.4,·,-2.6
CCC1CCCCN1S(=O)(=O)c1ccc(NC(=O)c2cccs2)cc1 (stereo not drawn),·,3.1,4.5,-3.8,-29.6,11.3*
CNc1ccc(Br)cc(C(=O)/C=C/c2cccc(Cl)c2Cl)c1=O,·,9.9*,0.7,1.4,·,-1.7
CC(C)S(=O)(=O)c1cnc(-c2cccnc2)nc1N,·,·,·,0.4,·,·
Cc1ccc(-n2cnc3cc(NCc4cccs4)ccc32)cc1,-20.8,0.7,1.2,-0.7,49.9*,-1.0
O=C(COc1ccccc1-c1ccccc1)N/N=C/c1cccc2ccccc12,-11.8,8.0,2.4,112.1*,-30.6,-0.5
CC(Oc1ccc(-c2ccccc2)c(F)c1)c1ccn(S(=O)(=O)c2ccc(F)cc2)n1 (stereo not drawn),1.1,2.1,9.4*,-1.5,-26.8,-2.6
Cc1ccccc1NC(=O)CC(O)(C(F)(F)F)C(F)(F)F,31.9*,4.8,0.5,·,-19.7,1.1
CC(C)(C)Cc1nnc(NS(=O)(=O)c2ccccc2)s1,·,·,0.0,0.3,·,14.2*
CCNC(=S)N/N=C/c1cccc(/C=N/NC(=S)NCC)c1,·,2.9,10.0*,0.4,·,-5.6
O=C(Nc1cccc(F)c1)c1ccc(-c2ccccc2Cl)o1,-6.8,3.5,10.0*,·,-20.6,2.1
COc1ccc(NC(=O)CSc2nnc(COc3ccccc3)n2Cc2ccco2)cc1OC,-8.4,2.4,9.9*,-0.7,-72.2,-1.2
C=CCNC(=O)CN1C(=O)C2C3c4ccccc4C(c4ccccc43)C2C1=O (stereo not drawn),·,9.1,1.4,-4.8,·,0.1
Nc1nc2ncc(C(=O)c3cc(Cl)cc(Cl)c3O)cc2s1,·,·,·,0.3,·,·
CCOC(=O)N1CCN(C(=O)Cn2nc(C)c3sc4ccccc4c3c2=O)CC1,-6.1,2.3,-0.8,-2.8,44.6*,0.8
CCC1=Nc2cc(C(=O)NCc3ccco3)ccc2Sc2ccc(C)cc21,4.1,4.2,5.0,74.4*,-17.7,-2.0
CCOC(=O)N/N=C/c1ccc(N(CC)CC)cc1O,-0.5,16.5*,0.4,32.2,-32.6,-6.4
